Data from the RNAGym collection of RNA variant scans (doi:10.1126/science.aae0568).
Fewer inactive variants are shown than the library holds.

B1: tRNA (parent)
chain: GUUCCGUUGGCGUAAUGGUAACGCGUCUCCCUCCUAAGGAGAAGACUGCGGGUUCGAGUCCCGUACGGAACG

Variants of: B1
Test: yeast fitness relative to wild type (ratio to wild type); higher = fitter; tRNA-Arg(CCU), competitive growth, 37 C, YPD
Outline: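 Changes in genotype frequencies gave Darwinian fitness relative to wild type. Frequencies were read by 100-nucleotide paired-end sequencing of gene amplicons before and after pooled Saccharomyces cerevisiae strains, carrying tRNA-Arg(CCU) gene variants at the native locus, were competed in YPD at 37°C for 24 hours in six replicates. A genotype was kept only with ≥ 100 starting reads, and estimates < 0.5 were set to 0.5.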

**Q.** Which yeast fitness does the source give for G23C G39C A70U here?
**A.** ≤ 0.5

**Q.** With C22U U64A as the variant, how does the yeast fitness read?
**A.** 0.837

**Q.** For C24A C30U A65G C66U, which yeast fitness is on record?
**A.** ≤ 0.5

**Q.** For G23A G38A G67C, which yeast fitness is on record?
**A.** ≤ 0.5

**Q.** Which yeast fitness does the source give for G23A A36G C55G A69U here?
**A.** 0.567

**Q.** Which yeast fitness does the source give for C22U U32C G48C A57G G68C here?
**A.** ≤ 0.5

**Q.** For C24A A43U U59A C61U, which yeast fitness is on record?
**A.** ≤ 0.5

**Q.** With G23C C30G A37U C62U A65U as the variant, how does the yeast fitness read?
**A.** ≤ 0.5

**Q.** With G23A C30U C62A G68A as the variant, how does the yeast fitness read?
**A.** 0.575

**Q.** With G23C C49G as the variant, how does the yeast fitness read?
**A.** 0.563

**Q.** Which yeast fitness does the source give for C22U U54C G67A here?
**A.** ≤ 0.5

**Q.** Which yeast fitness does the source give for G23A C46A G58A here?
**A.** 0.566

**Q.** For G23A C29U C31U A42G, which yeast fitness is on record?
**A.** ≤ 0.5

**Q.** For G23C A37G C66A, which yeast fitness is on record?
**A.** ≤ 0.5

**Q.** For G23C U26G C33G A45C, which yeast fitness is on record?
**A.** ≤ 0.5

**Q.** For G23A C27U C34U A45C A70U, which yeast fitness is on record?
**A.** 0.57

**Q.** Which yeast fitness does the source give for G23C C31A C49G C55A here?
**A.** 0.534

**Q.** With C24A C33G as the variant, how does the yeast fitness read?
**A.** 0.705

**Q.** Which yeast fitness does the source give for C24A C33A here?
**A.** 0.587

**Q.** With C24A C33U as the variant, how does the yeast fitness read?
**A.** 0.601

**Q.** With G23C C49A U59C G67A A69G as the variant, how does the yeast fitness read?
**A.** ≤ 0.5

**Q.** With C22U U47A G63A as the variant, how does the yeast fitness read?
**A.** 0.503

**Q.** With G23C U26A C29G A36U as the variant, how does the yeast fitness read?
**A.** 0.68

**Q.** For G23C U28G G41A A42U U59A, which yeast fitness is on record?
**A.** ≤ 0.5

**Q.** Which yeast fitness does the source give for G23A C33G C62A here?
**A.** 0.742

**Q.** For C24A A36G C61U, which yeast fitness is on record?
**A.** ≤ 0.5

**Q.** Which yeast fitness does the source give for G23C C24G C34U G39A A45C here?
**A.** ≤ 0.5

**Q.** With C22U U35A as the variant, how does the yeast fitness read?
**A.** 0.553

**Q.** For C24A G44C C49A C60U A69C, which yeast fitness is on record?
**A.** 0.599

**Q.** Which yeast fitness does the source give for G23A C34A A43U U47C here?
**A.** 0.577

**Q.** For G23C A42G G56A, which yeast fitness is on record?
**A.** ≤ 0.5

**Q.** With C24A A43G A70C as the variant, how does the yeast fitness read?
**A.** ≤ 0.5

**Q.** Which yeast fitness does the source give for G23A C29A C31U A42G A43C U54G here?
**A.** ≤ 0.5

**Q.** With G23C G48A U64A A65U as the variant, how does the yeast fitness read?
**A.** ≤ 0.5

**Q.** For G23A C24U C61U, which yeast fitness is on record?
**A.** 0.64

**Q.** Which yeast fitness does the source give for G23C A40C here?
**A.** 0.666

**Q.** With C24A A65U as the variant, how does the yeast fitness read?
**A.** 0.549

**Q.** Which yeast fitness does the source give for C24A A65G here?
**A.** 0.654

**Q.** With G23C C31U as the variant, how does the yeast fitness read?
**A.** 0.579

**Q.** For C24A G48A U53G G67C, which yeast fitness is on record?
**A.** ≤ 0.5

**Q.** For G23A U26G A65C, which yeast fitness is on record?
**A.** ≤ 0.5

**Q.** Which yeast fitness does the source give for G23A C30U C62A here?
**A.** 0.561

**Q.** With G23A U53G as the variant, how does the yeast fitness read?
**A.** ≤ 0.5

**Q.** With G23C C29A C66U as the variant, how does the yeast fitness read?
**A.** ≤ 0.5

**Q.** For C24A A43U G51C G52C, which yeast fitness is on record?
**A.** ≤ 0.5

**Q.** For G23C A36U C46G C60U, which yeast fitness is on record?
**A.** 0.591

**Q.** With C24A G48C as the variant, how does the yeast fitness read?
**A.** 0.621

**Q.** For G23A A36C U47C G48C, which yeast fitness is on record?
**A.** ≤ 0.5

**Q.** With G23U G52A C55A U64A as the variant, how does the yeast fitness read?
**A.** ≤ 0.5

**Q.** For G23A C49U G63A A65C, which yeast fitness is on record?
**A.** ≤ 0.5

**Q.** With C24A C27G C61U as the variant, how does the yeast fitness read?
**A.** 0.575

**Q.** Which yeast fitness does the source give for G23A U59C here?
**A.** 0.799

**Q.** With C22U U32G C34U A40G G58A C66U as the variant, how does the yeast fitness read?
**A.** ≤ 0.5

**Q.** For C24A A45G G50A, which yeast fitness is on record?
**A.** ≤ 0.5

**Q.** For G23C C24G U32G A42C G44A G51C C60U, which yeast fitness is on record?
**A.** ≤ 0.5

**Q.** For C22U U35C C55A A65G C66U, which yeast fitness is on record?
**A.** ≤ 0.5

**Q.** For G23C C61U C66G A70U, which yeast fitness is on record?
**A.** 0.562

**Q.** With G23C C27A A57U A69U as the variant, how does the yeast fitness read?
**A.** ≤ 0.5

**Q.** For C22U U32G C34U G38U A40G C55G A70U, which yeast fitness is on record?
**A.** ≤ 0.5

**Q.** Which yeast fitness does the source give for G23C G67A here?
**A.** 0.56

**Q.** With G23A C30A U54C C55U as the variant, how does the yeast fitness read?
**A.** ≤ 0.5

**Q.** Which yeast fitness does the source give for G23C C27U G56A G63C here?
**A.** 0.573

**Q.** Which yeast fitness does the source give for C24A G51A C60U G67A here?
**A.** ≤ 0.5

**Q.** Which yeast fitness does the source give for G23C G44C G68C here?
**A.** ≤ 0.5

**Q.** For G23A A42G, which yeast fitness is on record?
**A.** 0.747

**Q.** With G23C C24G C34G U64A G67A as the variant, how does the yeast fitness read?
**A.** ≤ 0.5

**Q.** For G23C A36U G51C, which yeast fitness is on record?
**A.** ≤ 0.5

**Q.** Which yeast fitness does the source give for C24A G56A here?
**A.** 0.711

**Q.** Which yeast fitness does the source give for G23C G39A here?
**A.** 0.669

**Q.** With G23A C29U C30A G67A as the variant, how does the yeast fitness read?
**A.** ≤ 0.5

**Q.** For G23A C24G A37C, which yeast fitness is on record?
**A.** 0.506

**Q.** Which yeast fitness does the source give for G23C A37G C55G G67A here?
**A.** ≤ 0.5

**Q.** Which yeast fitness does the source give for G23A G25C G51A here?
**A.** 0.661

**Q.** Which yeast fitness does the source give for G23A C29A C61U here?
**A.** ≤ 0.5

**Q.** For G23C A42G, which yeast fitness is on record?
**A.** 0.575

**Q.** Which yeast fitness does the source give for G23C C46U A70U here?
**A.** 0.622

**Q.** For G23C, which yeast fitness is on record?
**A.** 0.653

**Q.** With G23U as the variant, how does the yeast fitness read?
**A.** 0.779

**Q.** For G23A, which yeast fitness is on record?
**A.** 0.741

**Q.** Which yeast fitness does the source give for G23A A36G C55G G63A A69U here?
**A.** ≤ 0.5

**Q.** With G23A A43C G44A A65G as the variant, how does the yeast fitness read?
**A.** 0.637

**Q.** For G23A A70U, which yeast fitness is on record?
**A.** 0.854

**Q.** Which yeast fitness does the source give for G23A A70G here?
**A.** 0.689

**Q.** With G23A C30U A37U G41C as the variant, how does the yeast fitness read?
**A.** 0.634
